In paper PMC5615838 (Toxicology Reports, 2016):

What was measured:
[1] = in vitro metabolism in human liver microsomes; assay type: in vitro ADME; conditions: 50 μM, 120 min
[2] = toxicokinetics in 90-day toxicity study; assay type: in vivo, rat; conditions: for AUC(0-t) / Cmax: rat, plasma, po; for AUC(0-t): AUC0-24h
In short: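 In the 90-day dietary study (10, 30, 100 mg/kg bw/day), plasma taken at 6 time points over 24 h on Day 7, Week 6 and Week 13, assayed by validated LC-MS/MS. […] Accumulation ratio = AUC0-24h at Week 6 or 13 / Day 7.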

[3] = definitive developmental toxicity study; assay type: in vivo, rat
[4] = molecular target: human bitter receptor hTAS2R8; conditions: antagonist; cited from earlier work
[5] = female, Sprague-Dawley [Crl:CD(SD)], 10 mg/kg, Day 7, 10 mg/kg bw, F
[6] = female, Sprague-Dawley [Crl:CD(SD)], 10 mg/kg, Week 13, 10 mg/kg bw, F
[7] = female, Sprague-Dawley [Crl:CD(SD)], 30 mg/kg, Day 7, 30 mg/kg bw, F
[8] = female, Sprague-Dawley [Crl:CD(SD)], 30 mg/kg, Week 13, 30 mg/kg bw, F
[9] = female, Sprague-Dawley [Crl:CD(SD)], 100 mg/kg, Day 7, 100 mg/kg bw, F
[10] = female, Sprague-Dawley [Crl:CD(SD)], 100 mg/kg, Week 13, 100 mg/kg bw, F
[11] = female, Sprague-Dawley, 10 mg/kg, Week 6, 10 mg/kg bw, F
[12] = female, Sprague-Dawley, 30 mg/kg, Week 6, 30 mg/kg bw, F
[13] = female, Sprague-Dawley, 100 mg/kg, Week 6, 100 mg/kg bw, F
[14] = male, Sprague-Dawley [Crl:CD(SD)], 10 mg/kg, Day 7, 10 mg/kg bw, M
[15] = male, Sprague-Dawley [Crl:CD(SD)], 10 mg/kg, Week 13, 10 mg/kg bw, M
[16] = male, Sprague-Dawley [Crl:CD(SD)], 30 mg/kg, Day 7, 30 mg/kg bw, M
[17] = male, Sprague-Dawley [Crl:CD(SD)], 30 mg/kg, Week 13, 30 mg/kg bw, M
[18] = male, Sprague-Dawley [Crl:CD(SD)], 100 mg/kg, Day 7, 100 mg/kg bw, M
[19] = male, Sprague-Dawley [Crl:CD(SD)], 100 mg/kg, Week 13, 100 mg/kg bw, M
[20] = male, Sprague-Dawley, 10 mg/kg, Week 6, 10 mg/kg bw, M
[21] = male, Sprague-Dawley, 30 mg/kg, Week 6, 30 mg/kg bw, M
[22] = male, Sprague-Dawley, 100 mg/kg, Week 6, 100 mg/kg bw, M

## Cc1noc(C)c1Cn1cc(N2C(=O)CN(Cc3cccc(O)c3)C2=O)cn1 [S6821, 3-(1-((3,5-dimethylisoxazol-4-yl)methyl)-1H-pyrazol-4-yl)-1-(3-hydroxybenzyl)imidazolidine-2,4-dione]
[1]
  parent S6821 remaining, peak area % of time 0: 75%
[2]; 100 mg/kg bw/day, females
  Cmax and AUC0-24h higher than predicted from a linear relationship: ~1.3 fold
[2]; 100 mg/kg bw/day, males
  Cmax and AUC0-24h lower than predicted from a linear relationship: ~32%
[2]; Day 7, 10 mg/kg bw, F
  AUC0-24h/dose: 12.2 ng·h/mL/mg/kg
  AUC0-24h Ratio: 1
  Cmax Ratio: 1
[2]; Day 7, 10 mg/kg bw, M
  AUC0-24h/dose: 11.8 ng·h/mL/mg/kg
  AUC0-24h Ratio: 1
  Cmax Ratio: 1
[2]; Day 7, 30 mg/kg bw, F
  AUC0-24h/dose: 14.5 ng·h/mL/mg/kg
  AUC0-24h Ratio: 3.5
  Cmax Ratio: 3.8
[2]; Day 7, 30 mg/kg bw, M
  AUC0-24h/dose: 9.83 ng·h/mL/mg/kg
  AUC0-24h Ratio: 2.5
  Cmax Ratio: 2.8
[2]; Day 7, 100 mg/kg bw, F
  AUC0-24h/dose: 15.0 ng·h/mL/mg/kg
  AUC0-24h Ratio: 12.3
  Cmax Ratio: 13.7
[2]; Day 7, 100 mg/kg bw, M
  AUC0-24h/dose: 8.44 ng·h/mL/mg/kg
  AUC0-24h Ratio: 7.2
  Cmax Ratio: 6.8
[2]; Week 6, 10 mg/kg bw, F
  ACUM Ratio: 0.93
  AUC0-24h/dose: 11.3 ng·h/mL/mg/kg
  AUC0-24h Ratio: 1
  Cmax Ratio: 1
[2]; Week 6, 10 mg/kg bw, M
  ACUM Ratio: 1.07
  AUC0-24h/dose: 12.6 ng·h/mL/mg/kg
  AUC0-24h Ratio: 1
  Cmax Ratio: 1
[2]; Week 6, 30 mg/kg bw, F
  ACUM Ratio: 0.76
  AUC0-24h/dose: 11.0 ng·h/mL/mg/kg
  AUC0-24h Ratio: 2.9
  Cmax Ratio: 2.8
[2]; Week 6, 30 mg/kg bw, M
  ACUM Ratio: 0.99
  AUC0-24h/dose: 9.77 ng·h/mL/mg/kg
  AUC0-24h Ratio: 2.3
  Cmax Ratio: 2.3
[2]; Week 6, 100 mg/kg bw, F
  ACUM Ratio: 0.87
  AUC0-24h/dose: 13.0 ng·h/mL/mg/kg
  AUC0-24h Ratio: 11.5
  Cmax Ratio: 15.1
[2]; Week 6, 100 mg/kg bw, M
  ACUM Ratio: 0.90
  AUC0-24h/dose: 7.58 ng·h/mL/mg/kg
  AUC0-24h Ratio: 6.0
  Cmax Ratio: 4.1
[2]; Week 13, 10 mg/kg bw, F
  ACUM Ratio: 1.02
  AUC0-24h/dose: 12.5 ng·h/mL/mg/kg
  AUC0-24h Ratio: 1
  Cmax Ratio: 1
[2]; Week 13, 10 mg/kg bw, M
  ACUM Ratio: 1.04
  AUC0-24h/dose: 12.3 ng·h/mL/mg/kg
  AUC0-24h Ratio: 1
  Cmax Ratio: 1
[2]; Week 13, 30 mg/kg bw, F
  ACUM Ratio: 0.79
  AUC0-24h/dose: 11.5 ng·h/mL/mg/kg
  AUC0-24h Ratio: 2.8
  Cmax Ratio: 2.4
[2]; Week 13, 30 mg/kg bw, M
  ACUM Ratio: 1.03
  AUC0-24h/dose: 10.2 ng·h/mL/mg/kg
  AUC0-24h Ratio: 2.5
  Cmax Ratio: 3.1
[2]; Week 13, 100 mg/kg bw, F
  ACUM Ratio: 1.11
  AUC0-24h/dose: 16.7 ng·h/mL/mg/kg
  AUC0-24h Ratio: 13.4
  Cmax Ratio: 12.9
[2]; Week 13, 100 mg/kg bw, M
  ACUM Ratio: 1.10
  AUC0-24h/dose: 9.25 ng·h/mL/mg/kg
  AUC0-24h Ratio: 7.5
  Cmax Ratio: 9.1
[2]; [5]
  AUC(0-t): 122 ng·h/mL
  Cmax: 7.22 ng/mL
[2]; [6]
  AUC(0-t): 125 ng·h/mL
  Cmax: 8.32 ng/mL
[2]; [7]
  AUC(0-t): 436 ng·h/mL
  Cmax: 27.7 ng/mL
[2]; [8]
  AUC(0-t): 344 ng·h/mL
  Cmax: 19.8 ng/mL
[2]; [9]
  AUC(0-t): 1500 ng·h/mL
  Cmax: 99 ng/mL
[2]; [10]
  AUC(0-t): 1670 ng·h/mL
  Cmax: 107 ng/mL
[2]; [11]
  AUC(0-t): 113 ng·h/mL
  Cmax: 6.34 ng/mL
[2]; [12]
  AUC(0-t): 331 ng·h/mL
  Cmax: 17.5 ng/mL
[2]; [13]
  AUC(0-t): 1300 ng·h/mL
  Cmax: 95.6 ng/mL
[2]; [14]
  AUC(0-t): 118 ng·h/mL
  Cmax: 6.05 ng/mL
[2]; [15]
  AUC(0-t): 123 ng·h/mL
  Cmax: 5.99 ng/mL
[2]; [16]
  AUC(0-t): 295 ng·h/mL
  Cmax: 16.7 ng/mL
[2]; [17]
  AUC(0-t): 305 ng·h/mL
  Cmax: 18.3 ng/mL
[2]; [18]
  AUC(0-t): 844 ng·h/mL
  Cmax: 41.4 ng/mL
[2]; [19]
  AUC(0-t): 925 ng·h/mL
  Cmax: 54.7 ng/mL
[2]; [20]
  AUC(0-t): 126 ng·h/mL
  Cmax: 10.7 ng/mL
[2]; [21]
  AUC(0-t): 293 ng·h/mL
  Cmax: 24.6 ng/mL
[2]; [22]
  AUC(0-t): 758 ng·h/mL
  Cmax: 43.7 ng/mL
[3]; 125 mg/kg bw/day, of 347(25) evaluated
  Malformations, fetuses (litters): 3(2)
[3]; 500 mg/kg bw/day, of 364(25) evaluated
  Malformations, fetuses (litters): 2(2)
[3]; 1000 mg/kg bw/day, of 327(22) evaluated
  Malformations, fetuses (litters): 4(3)
[3]; Mean, 125 mg/kg bw/day
  Corpora Lutea: 15.4
  Dead Fetuses: 0.0
  Fetal Wt.: 5.7 g
  Fetuses, Sex F: 6.8
  Fetuses, Sex M: 7.1
  Implant. Sites: 14.6
  Post- Implant. Loss: 0.7
  Pre- Implant. Loss: 0.8
  Resorptions Early: 0.7
  Resorptions Late: 0.0
[3]; Mean, 500 mg/kg bw/day
  Corpora Lutea: 16.6
  Dead Fetuses: 0.0
  Fetal Wt.: 5.6 g
  Fetuses, Sex F: 7.4
  Fetuses, Sex M: 7.2
  Implant. Sites: 15.4
  Post- Implant. Loss: 0.8
  Pre- Implant. Loss: 1.2
  Resorptions Early: 0.8
  Resorptions Late: 0.0
[3]; Mean, 1000 mg/kg bw/day
  Corpora Lutea: 16.9
  Dead Fetuses: 0.0
  Fetal Wt.: 5.6 g
  Fetuses, Sex F: 7.4
  Fetuses, Sex M: 7.5
  Implant. Sites: 15.8
  Post- Implant. Loss: 0.9
  Pre- Implant. Loss: 1.1
  Resorptions Early: 0.9
  Resorptions Late: 0.0
[3]; Total, 125 mg/kg bw/day
  Dead Fetuses: 0
  Fetuses, Sex F: 170
  Fetuses, Sex M: 177
  Implant. Sites: 364
  Post- Implant. Loss: 17
  Pre- Implant. Loss: 20
  Resorptions Early: 17
  Resorptions Late: 0
[3]; Total, 500 mg/kg bw/day
  Corpora Lutea: 415
  Dead Fetuses: 0
  Fetuses, Sex F: 185
  Fetuses, Sex M: 179
  Implant. Sites: 384
  Post- Implant. Loss: 20
  Pre- Implant. Loss: 31
  Resorptions Early: 19
  Resorptions Late: 1
[3]; Total, 1000 mg/kg bw/day
  Corpora Lutea: 372
  Dead Fetuses: 0
  Fetuses, Sex F: 162
  Fetuses, Sex M: 165
  Implant. Sites: 347
  Post- Implant. Loss: 20
  Pre- Implant. Loss: 25
  Resorptions Early: 20
  Resorptions Late: 0
[3]; oral gavage, gestation days 6-20
  NOAEL for both maternal toxicity and embryo/fetal development: NOAEL for both maternal toxicity and embryo/fetal development = 1000 mg/kg bw/day
[4]
  IC50: 0.035 µM
